Measurements collected from several papers.
Compare with care: the assays were run in different laboratories.
Read-out: cell growth or viability

For CC(C)Cn1c(=O)n(C)c(=O)c2c(-c3cncn3C)n(Cc3cccc4ccccc34)nc21, the CC50 was over 200 µM (Huh-7; MTT; 24 h).
CC(C)OC(=O)C(C)(C)Oc1ccc(C(=O)c2ccc(Cl)cc2)cc1 has a CC50 of over 50 µM (LX-2; ATP luminescence; 48 h, serum-free).
The CC50 of Nc1nc(NS(=O)(=O)c2ccccc2)nc(-c2ccc(F)cc2)c1-c1nc2ccccc2s1 is reported as 180 µg/mL (BGM).
The CC50 of CC(C)c1cc(Oc2c(Cl)cc(-n3nc(C#N)c(=O)[nH]c3=O)cc2Cl)n[nH]c1=O is reported as over 50 µM (LX-2; ATP luminescence; 48 h, serum-free).
The CC50 of CCOP(=O)(OCC)[C@@H]1C[C@@H](n2cc(Cn3ccc(NC(C)=O)nc3=O)nn2)ON1C (racemic) is reported as over 250 µM (human T-lymphocyte; 72 h).
N=C(N)c1ccc(OCCCCCOc2ccc(C(=N)N)cc2)cc1 gave a CC50 of 9.24 µM (Huh-7; MTT; 24 h).
With CCO[C@@H](Cc1ccc(OCCn2c(C)ccc2-c2ccc(SC)cc2)cc1)C(=O)O the CC50 was over 50 µM (LX-2; ATP luminescence; 48 h, serum-free).
The CC50 of C[C@@H](c1cc(Cl)cc(Cl)c1)N(C)c1ncc2c(N)nc(N)nc2n1 is reported as 57.6 µM (Huh-7; MTT; 24 h).
COc1ccc(NC(=O)N2CCCCN3[C@H](COCCC(=O)O)[C@H](c4ccc(C#Cc5ccccc5)cc4)[C@@H]3C2)cc1 has a CC50 of over 40 µM (HEK-293T).
For CO[C@H]1/C=C/O[C@@]2(C)Oc3c(C)c(O)c4c(O)c(c(/C=N/N5CCN(C)CC5)c(O)c4c3C2=O)NC(=O)/C(C)=C\C=C[C@H](C)[C@H](O)[C@@H](C)[C@@H](O)[C@@H](C)[C@H](OC(C)=O)[C@@H]1C, the CC50 was 304 µM (Huh-7; MTT; 24 h).
O=C1OC[C@H]2OC(O)[C@H](O)[C@@H](O)[C@@H]2OC(=O)c2cc(O)c(O)c(O)c2-c2c(O)c(O)c3oc(=O)c4c(c(O)c(O)c5oc(=O)c2c3c54)-c2c1cc(O)c(O)c2O (mixture of isomers) gave a CC50 of over 5000 µM (Huh-7; MTT).
For Nc1nc(NS(=O)(=O)c2ccccc2)ncc1-c1nc2ccccc2s1, the CC50 was 220 µg/mL (BGM).
With CCOP(=O)(OCC)[C@@H]1C[C@@H](n2cc(-c3ccccn3)nn2)ON1C (racemic) the CC50 was over 250 µM (human T-lymphocyte; 72 h).
With O=C(CNc1nc(NS(=O)(=O)c2ccccc2)ncc1-c1nc2ccccc2s1)c1ccc(Br)cc1 the CC50 was 220 µg/mL (BGM).
With CCOP(=O)(OCC)[C@@H]1C[C@H](n2cc(C(=O)OC)nn2)ON1C (relative stereo) the CC50 was over 250 µM (human T-lymphocyte; 72 h).
Cc1cc(NCCc2ccccc2)nc(NC(=N)Nc2ccc(Cl)cc2)n1 has a CC50 of 15.2 µM (Huh-7; MTT; 24 h).
CCOP(=O)(OCC)[C@@H]1C[C@H](n2cc(-c3nccn3C)nn2)ON1C has a CC50 of over 250 µM (human T-lymphocyte; 72 h).
For NCCN(C(=O)c1ccc(Cl)cc1Cl)c1ccc(OCc2ccc(Cl)cc2)cc1, the CC50 was 11.9 µM (Huh-7; MTT; 24 h).
With Cc1ccc(C(=O)CNc2nc(NS(=O)(=O)c3ccccc3)ncc2-c2nc3ccccc3s2)cc1 the CC50 was 170 µg/mL (BGM).
CCOP(=O)(OCC)[C@@H]1C[C@@H](n2cc(-c3cccc(F)c3)nn2)ON1C (racemic) has a CC50 of over 250 µM (human T-lymphocyte; 72 h).
For O=C(O)/C=C/C=C/c1cccc(Oc2cc(Cl)cc(Cl)c2)c1, the CC50 was over 200 µM (Huh-7; MTT; 24 h).
With CCOP(=O)(OCC)[C@@H]1C[C@H](n2cc(Cn3cnc4c(N)ncnc43)nn2)ON1C (relative stereo) the CC50 was over 250 µM (human T-lymphocyte; 72 h).
For Cc1ccc(S(=O)(=O)Nc2nc(N)c(-c3nc4ccccc4s3)c(-c3ccc(F)cc3)n2)cc1, the CC50 was 190 µg/mL (BGM).
With CCOP(=O)(OCC)[C@@H]1C[C@@H](n2cc(Cn3ccc(=O)[nH]c3=O)nn2)ON1C (racemic) the CC50 was over 250 µM (human T-lymphocyte; 72 h).
For CO[C@H]1C[C@@H](C[C@H](C)[C@H]2CC(=O)[C@@H](C)/C=C(\C)[C@H](O)[C@H](OC)C(=O)[C@@H](C)C[C@@H](C)/C=C/C=C/C=C(\C)[C@H](OC)C[C@H]3CC[C@H](C)[C@](O)(O3)C(=O)C(=O)N3CCCC[C@@H]3C(=O)O2)CC[C@@H]1OCCO (racemic), the CC50 was 15.9 µM (Huh-7; MTT; 24 h).
For CCOP(=O)(OCC)[C@@H]1C[C@H](n2cc(-c3ccccc3)nn2)ON1C, the CC50 was over 250 µM (human T-lymphocyte; 72 h).
The CC50 of C[C@H](NC(=O)OCc1ccccc1)C(=O)Nc1ccc(C2S/C(=N\c3cccc(F)c3)N(Cc3ccco3)C2=O)cc1 (stereo partly drawn) is reported as over 50 µM (Huh-7; 72 h, replicon).
